Results published in ChEMBL document CHEMBL4184183, “Novel sulfenamides and sulfonamides based on pyridazinone and pyridazine scaffolds as CB1 receptor ligand antagonists” (Bioorg Med Chem, 2018).
Calls of active or inactive are those of the source. The rule behind the calls is not given here.

Experiments:
Cannabinoid receptor 1 [1] = target: T1, Cannabinoid receptor 1 (Homo sapiens, UniProt P21554); test: Displacement of [3H]CP,55-940 from recombinant human CB1 receptor expressed in HEK293 EBNA cell membranes after 90 mins by microbeta scintillation counting method
T1 sequence (P21554 whole entry): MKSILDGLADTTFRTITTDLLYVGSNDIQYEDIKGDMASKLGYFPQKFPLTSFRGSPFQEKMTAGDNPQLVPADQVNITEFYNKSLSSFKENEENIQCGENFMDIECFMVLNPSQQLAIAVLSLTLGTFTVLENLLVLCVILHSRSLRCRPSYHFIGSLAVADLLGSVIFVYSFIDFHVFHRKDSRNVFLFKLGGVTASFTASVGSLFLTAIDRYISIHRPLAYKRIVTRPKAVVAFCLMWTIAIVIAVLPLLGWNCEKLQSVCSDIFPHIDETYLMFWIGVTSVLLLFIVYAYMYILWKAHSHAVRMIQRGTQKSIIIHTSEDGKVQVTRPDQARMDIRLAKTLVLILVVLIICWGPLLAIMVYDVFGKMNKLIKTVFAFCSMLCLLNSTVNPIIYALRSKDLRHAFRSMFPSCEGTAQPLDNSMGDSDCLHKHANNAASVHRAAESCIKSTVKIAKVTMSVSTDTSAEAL

Cannabinoid receptor 2 [2] = target: T2, Cannabinoid receptor 2 (Homo sapiens, UniProt P34972); test: Displacement of [3H]CP,55-940 from recombinant human CB2 receptor expressed in HEK293 EBNA cell membranes after 90 mins by microbeta scintillation counting method
T2 sequence (P34972 whole entry): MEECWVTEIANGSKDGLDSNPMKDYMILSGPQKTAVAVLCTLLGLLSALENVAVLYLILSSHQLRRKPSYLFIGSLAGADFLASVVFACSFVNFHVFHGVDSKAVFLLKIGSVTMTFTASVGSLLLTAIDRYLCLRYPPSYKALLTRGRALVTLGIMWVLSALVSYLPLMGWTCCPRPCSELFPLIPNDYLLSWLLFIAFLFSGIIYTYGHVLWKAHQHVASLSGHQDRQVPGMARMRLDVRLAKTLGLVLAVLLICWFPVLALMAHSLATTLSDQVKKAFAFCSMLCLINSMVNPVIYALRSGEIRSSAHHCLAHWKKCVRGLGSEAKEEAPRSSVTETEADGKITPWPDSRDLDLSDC

Cannabinoid receptor 1 [3] = target: T1, Cannabinoid receptor 1; test: Displacement of [3H]CP,55-940 from recombinant human CB1 receptor expressed in HEK293 EBNA cell membranes at 40 uM after 90 mins by microbeta scintillation counting method relative to control
Method in brief: (§1)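 Competition binding with [³H]-CP55,940 on human CB₁R or CB₂R transfected into HEK293 EBNA cells; each compound screened once at 40 µM for percent displacement of radioligand.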

Cannabinoid receptor 2 [4] = target: T2, Cannabinoid receptor 2; test: Displacement of [3H]CP,55-940 from recombinant human CB2 receptor expressed in HEK293 EBNA cell membranes at 40 uM after 90 mins by microbeta scintillation counting method relative to control; method in brief: as §1
Cannabinoid receptor 1 [5] = target: T1, Cannabinoid receptor 1; test: Antagonist activity at human CB1 receptor expressed in CHO cell membranes assessed as reduction in GTPgammaS binding after 30 mins by microbeta counting method; assay type: functional, cell-based
Mus musculus [6] = test: Analgesic effect in mouse assessed as elevation in latency response at 2.5 mg/kg measured after 5 mins by hot plate test; assay type: functional, organism-based
Method in brief: (§2)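 Hot-plate test in mice, read as latency to respond to the painful stimulus. Test agent at 2.5 mg/kg was given alone or with the cannabinoid agonist Δ9-THC at 5 mg/kg. […] 7-9 mice per group; means SEM; one-way ANOVA with Student-Newman-Keuls test.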

Mus musculus [7] = test: Analgesic effect in mouse assessed as elevation in latency response at 1 mg/kg measured after 5 mins by hot plate test; assay type: functional, organism-based
Mus musculus [8] = test: Reversal of delta9-THC-induced analgesic effect in mouse assessed as reduction in delta9-THC-induced elevation in latency response at 2.5 mg/kg measured after 5 mins by hot plate test; assay type: organism-based; settings: in vivo; method in brief: as §2

Cc1ccc(-c2cc(SNCC34CC5CC(CC(C5)C3)C4)nnc2-c2ccc(C)cc2)cc1
Ki (Cannabinoid receptor 1 [1]; read-out: Ki): 857 nM | Ki (Cannabinoid receptor 2 [2]; read-out: Ki): > 40000 nM | inhibition (Cannabinoid receptor 1 [3]): > 70% | inhibition (Cannabinoid receptor 2 [4]): < 70%

Cc1ccc(-c2cc(SNC3C4(C)CCC(C4)C3(C)C)nnc2-c2ccc(C)cc2)cc1 (centres undefined)
Ki (Cannabinoid receptor 1 [1]; read-out: Ki): 247 nM | Ki (Cannabinoid receptor 2 [2]; read-out: Ki): > 40000 nM | inhibition (Cannabinoid receptor 1 [3]): > 70% | inhibition (Cannabinoid receptor 2 [4]): < 70%

Cc1ccc(-c2cc(SNC3CCCC3)nnc2-c2ccc(C)cc2)cc1
Ki (Cannabinoid receptor 1 [1]; read-out: Ki): 724 nM | Ki (Cannabinoid receptor 2 [2]; read-out: Ki): > 40000 nM | inhibition (Cannabinoid receptor 1 [3]): > 70% | inhibition (Cannabinoid receptor 2 [4]): < 70%

Cc1ccc(-c2cc(S(=O)(=O)NC3CC4CCC3(C)C4(C)C)nnc2-c2ccc(C)cc2)cc1 (centres undefined)
Ki (Cannabinoid receptor 1 [1]; read-out: Ki): 1290 nM | Ki (Cannabinoid receptor 2 [2]; read-out: Ki): > 40000 nM | inhibition (Cannabinoid receptor 1 [3]): > 70% | inhibition (Cannabinoid receptor 2 [4]): < 70%

Cc1ccc(-c2cc(SNC3CC(C)CCC3C(C)C)nnc2-c2ccc(C)cc2)cc1 (centres undefined)
Ki (Cannabinoid receptor 1 [1]; read-out: Ki): 708 nM | Ki (Cannabinoid receptor 2 [2]; read-out: Ki): > 40000 nM | inhibition (Cannabinoid receptor 1 [3]): > 70% | inhibition (Cannabinoid receptor 2 [4]): < 70%

Cc1ccc(-c2cc(S(=O)(=O)NC3CCCC3)nnc2-c2ccc(C)cc2)cc1
Ki (Cannabinoid receptor 1 [1]; read-out: Ki): 1460 nM | Ki (Cannabinoid receptor 2 [2]; read-out: Ki): > 40000 nM | inhibition (Cannabinoid receptor 1 [3]): > 70% | inhibition (Cannabinoid receptor 2 [4]): < 70%

Cc1ccc(-c2cc(SNC3CC4CCC3(C)C4(C)C)nnc2-c2ccc(C)cc2)cc1 (centres undefined)
Ki (Cannabinoid receptor 1 [1]; read-out: Ki): 44.6 nM | Ki (Cannabinoid receptor 2 [2]; read-out: Ki): > 40000 nM | inhibition (Cannabinoid receptor 1 [3]): > 70% | IC50 (Cannabinoid receptor 1 [5]): 249 nM | inhibition (Cannabinoid receptor 2 [4]): < 70%

Cc1ccc(-c2cc(S(=O)(=O)NC3CCCCC3)nnc2-c2ccc(C)cc2)cc1
Ki (Cannabinoid receptor 1 [1]; read-out: Ki): 3600 nM | Ki (Cannabinoid receptor 2 [2]; read-out: Ki): > 40000 nM | inhibition (Cannabinoid receptor 1 [3]): > 70% | inhibition (Cannabinoid receptor 2 [4]): < 70%

Cc1ccc(-c2cc(SNC3CC4CC(C3C)C4(C)C)nnc2-c2ccc(C)cc2)cc1 (centres undefined)
Ki (Cannabinoid receptor 1 [1]; read-out: Ki): 75.5 nM | Ki (Cannabinoid receptor 2 [2]; read-out: Ki): > 40000 nM | inhibition (Cannabinoid receptor 1 [3]): > 70% | IC50 (Cannabinoid receptor 1 [5]): 182 nM | Activity (Mus musculus [6]): inactive | inhibition (Cannabinoid receptor 2 [4]): < 70%

Cc1ccc(-c2cc(S(=O)(=O)NC3CC4CC(C3C)C4(C)C)nnc2-c2ccc(C)cc2)cc1 (centres undefined)
Ki (Cannabinoid receptor 1 [1]; read-out: Ki): 73.2 nM | Ki (Cannabinoid receptor 2 [2]; read-out: Ki): > 40000 nM | inhibition (Cannabinoid receptor 1 [3]): > 70% | IC50 (Cannabinoid receptor 1 [5]): 550 nM | inhibition (Cannabinoid receptor 2 [4]): < 70%

Cc1ccc(-c2cc(SNCC3CCC4CC3C4(C)C)nnc2-c2ccc(C)cc2)cc1 (centres undefined)
Ki (Cannabinoid receptor 1 [1]; read-out: Ki): 1250 nM | Ki (Cannabinoid receptor 2 [2]; read-out: Ki): > 40000 nM | inhibition (Cannabinoid receptor 1 [3]): > 70% | inhibition (Cannabinoid receptor 2 [4]): < 70%

Cc1ccc(-c2cc(S(=O)(=O)NC3CCCCCC3)nnc2-c2ccc(C)cc2)cc1
Ki (Cannabinoid receptor 1 [1]; read-out: Ki): 800 nM | Ki (Cannabinoid receptor 2 [2]; read-out: Ki): > 40000 nM | inhibition (Cannabinoid receptor 1 [3]): > 70% | inhibition (Cannabinoid receptor 2 [4]): < 70%

Cc1ccc(-c2cc(S(=O)(=O)NC3CC(C)CCC3C(C)C)nnc2-c2ccc(C)cc2)cc1 (centres undefined)
Ki (Cannabinoid receptor 1 [1]; read-out: Ki): > 10000 nM | Ki (Cannabinoid receptor 2 [2]; read-out: Ki): > 40000 nM | inhibition (Cannabinoid receptor 1 [3]): > 70% | inhibition (Cannabinoid receptor 2 [4]): < 70%

Cc1ccc(-c2cc(SNC3CCCCC3)nnc2-c2ccc(C)cc2)cc1
Ki (Cannabinoid receptor 1 [1]): Nd(Insoluble) | Ki (Cannabinoid receptor 2 [2]): Nd(Insoluble)

Cc1ccc(-c2cc(SNCCN3CCOCC3)nnc2-c2ccc(C)cc2)cc1
Ki (Cannabinoid receptor 2 [2]; read-out: Ki): > 40000 nM | inhibition (Cannabinoid receptor 1 [3]): > 70% | inhibition (Cannabinoid receptor 2 [4]): < 70%

Cc1ccc(Cn2nc(-c3ccc(C)cc3)cc(SNC3CCCCCC3)c2=O)cc1
Ki (Cannabinoid receptor 1 [1]; read-out: Ki): > 40000 nM | Ki (Cannabinoid receptor 2 [2]; read-out: Ki): > 40000 nM | inhibition (Cannabinoid receptor 1 [3]): inactive | inhibition (Cannabinoid receptor 2 [4]): inactive

Cc1ccc(-c2cc(S(=O)(=O)NCC3CCC4CC3C4(C)C)nnc2-c2ccc(C)cc2)cc1 (centres undefined)
Ki (Cannabinoid receptor 1 [1]; read-out: Ki): > 10000 nM | Ki (Cannabinoid receptor 2 [2]; read-out: Ki): > 40000 nM | inhibition (Cannabinoid receptor 1 [3]): > 70% | inhibition (Cannabinoid receptor 2 [4]): < 70%

Cc1c(C(=O)NN2CCCCC2)nn(-c2ccc(Cl)cc2Cl)c1-c1ccc(Cl)cc1
Activity (Mus musculus [7]): inactive

Cc1ccc(-c2cc(SNC3CCCCCC3)nnc2-c2ccc(C)cc2)cc1
Ki (Cannabinoid receptor 1 [1]; read-out: Ki): 609 nM | Ki (Cannabinoid receptor 2 [2]; read-out: Ki): > 40000 nM | inhibition (Cannabinoid receptor 1 [3]): > 70% | inhibition (Cannabinoid receptor 2 [4]): < 70%

Cc1ccc(Cn2nc(-c3ccc(C)cc3)cc(S(=O)(=O)NC3CCCCCC3)c2=O)cc1
Ki (Cannabinoid receptor 1 [1]; read-out: Ki): 1190 nM | Ki (Cannabinoid receptor 2 [2]; read-out: Ki): 2550 nM | Activity (Mus musculus [8]): Toxic | inhibition (Cannabinoid receptor 1 [3]): > 70% | inhibition (Cannabinoid receptor 2 [4]): < 70%
